Columns and labels:
[1] = biological target: Transient receptor potential cation channel subfamily A member 1 (Rattus norvegicus) (UniProt Q6RI86); experiment: Agonist activity at rat recombinant TRPA1 overexpressed in HEK293 cells assessed as induction of intracellular calcium influx by Fluo-4-AM dye-based spectrofluorimetric analysis relative to allyl isothiocyanate; format: cell-based
[2] = biological target: Transient receptor potential cation channel subfamily M member 8 (Rattus norvegicus) (UniProt Q8R455); experiment: Agonist activity at rat recombinant TRPM8 overexpressed in HEK293 cells assessed as induction of intracellular calcium influx by Fluo-4-AM dye-based spectrofluorimetric analysis relative to ionomycin; format: cell-based; design: concentration or dose not given beside the values
[3] = biological target: T1, Transient receptor potential cation channel subfamily M member 8 (Rattus norvegicus, UniProt Q8R455); experiment: Agonist activity at rat recombinant TRPM8 overexpressed in HEK293 cells assessed as induction of intracellular calcium influx by Fluo-4-AM dye-based spectrofluorimetric analysis; format: cell-based
[4] = biological target: T1, Transient receptor potential cation channel subfamily M member 8; experiment: Antagonist activity at rat recombinant TRPM8 overexpressed in HEK293 cells assessed as inhibition of icilin-induced intracellular calcium influx preincubated for 5 mins followed by icilin challenge by Fluo-4-AM dye-based spectrofluorimetric analysis; format: cell-based
[5] = biological target: T2, Transient receptor potential cation channel subfamily A member 1 (Rattus norvegicus, UniProt Q6RI86); experiment: Agonist activity at rat recombinant TRPA1 overexpressed in HEK293 cells assessed as induction of intracellular calcium influx by Fluo-4-AM dye-based spectrofluorimetric analysis; format: cell-based
[6] = biological target: T1, Transient receptor potential cation channel subfamily M member 8; experiment: Antagonist activity at rat recombinant TRPM8 overexpressed in HEK293 cells assessed as inhibition of menthol-induced intracellular calcium influx preincubated for 5 mins followed by menthol challenge by Fluo-4-AM dye-based spectrofluorimetric analysis; format: cell-based
[7] = biological target: T2, Transient receptor potential cation channel subfamily A member 1; experiment: Antagonist activity at rat recombinant TRPA1 overexpressed in HEK293 cells assessed as inhibition of allyl isothiocyanate-induced intracellular calcium influx preincubated for 5 mins followed by allyl isothiocyanate challenge by Fluo-4-AM dye-based spectrofluorimetric analysis; format: cell-based
Summary of the method: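 Test compounds were preincubated for 5 min in the cuvette with Fluo-4-loaded rat TRPA1-HEK293 cells in Tyrode's buffer, followed by 100 µM AITC challenge.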

[8] = biological target: T3, Transient receptor potential cation channel subfamily A member 1 (Homo sapiens, UniProt O75762); experiment: Agonist activity at TRPA1 (unknown origin)
[9] = biological target: T3, Transient receptor potential cation channel subfamily A member 1; experiment: Antagonist activity at TRPA1 (unknown origin) assessed as inhibition of mustard oil-activated […]
Summary of the method: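 Rat TRPA1 stably expressed in HEK293 cells grown in EMEM with 10% FBS. Cells were loaded with Fluo-4-AM (4 µM) for 1 h at room temperature, then suspended in Tyrode's buffer pH 7.4. Compound was added 5 min before 100 µM allyl isothiocyanate. Ca2+ fluorescence (ex 488/em 516 nm) was read at 25 °C, with the agonist-alone response set as 100%.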

T1 sequence (Q8R455 whole entry): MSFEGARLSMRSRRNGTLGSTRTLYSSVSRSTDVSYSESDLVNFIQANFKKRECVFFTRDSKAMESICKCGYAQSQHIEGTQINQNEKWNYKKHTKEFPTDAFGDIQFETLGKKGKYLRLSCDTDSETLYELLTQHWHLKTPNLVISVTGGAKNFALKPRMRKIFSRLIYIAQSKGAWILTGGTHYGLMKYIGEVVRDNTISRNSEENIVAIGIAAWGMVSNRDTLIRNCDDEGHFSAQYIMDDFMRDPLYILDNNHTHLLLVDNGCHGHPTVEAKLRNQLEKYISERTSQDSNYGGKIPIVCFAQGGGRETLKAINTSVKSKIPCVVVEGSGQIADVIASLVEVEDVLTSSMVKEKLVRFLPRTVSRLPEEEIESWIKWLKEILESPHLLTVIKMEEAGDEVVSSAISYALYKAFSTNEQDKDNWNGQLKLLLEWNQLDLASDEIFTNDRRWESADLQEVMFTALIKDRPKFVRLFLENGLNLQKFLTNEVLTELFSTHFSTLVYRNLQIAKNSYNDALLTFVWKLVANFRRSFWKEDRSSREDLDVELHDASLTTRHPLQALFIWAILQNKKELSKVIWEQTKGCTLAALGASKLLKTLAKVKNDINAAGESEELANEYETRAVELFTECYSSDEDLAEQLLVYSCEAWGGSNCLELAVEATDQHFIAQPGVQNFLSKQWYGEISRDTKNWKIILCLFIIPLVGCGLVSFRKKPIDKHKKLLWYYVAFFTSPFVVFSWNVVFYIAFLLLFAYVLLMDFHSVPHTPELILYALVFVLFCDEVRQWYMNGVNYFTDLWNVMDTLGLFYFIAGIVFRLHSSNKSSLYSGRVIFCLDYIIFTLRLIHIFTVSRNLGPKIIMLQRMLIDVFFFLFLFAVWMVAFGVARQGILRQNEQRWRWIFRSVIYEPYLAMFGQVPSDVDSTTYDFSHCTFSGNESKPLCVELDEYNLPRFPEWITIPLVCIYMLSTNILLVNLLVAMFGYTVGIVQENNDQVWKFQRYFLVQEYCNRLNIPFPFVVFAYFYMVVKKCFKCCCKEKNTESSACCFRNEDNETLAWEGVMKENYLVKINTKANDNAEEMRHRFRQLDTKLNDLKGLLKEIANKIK
Sequence of Transient receptor potential cation channel subfamily M member 8 (Rattus norvegicus) (Q8R455 whole entry, looked up): as the sequence (Q8R455 whole entry) above
Sequence of Transient receptor potential cation channel subfamily A member 1 (Rattus norvegicus) (Q6RI86 whole entry): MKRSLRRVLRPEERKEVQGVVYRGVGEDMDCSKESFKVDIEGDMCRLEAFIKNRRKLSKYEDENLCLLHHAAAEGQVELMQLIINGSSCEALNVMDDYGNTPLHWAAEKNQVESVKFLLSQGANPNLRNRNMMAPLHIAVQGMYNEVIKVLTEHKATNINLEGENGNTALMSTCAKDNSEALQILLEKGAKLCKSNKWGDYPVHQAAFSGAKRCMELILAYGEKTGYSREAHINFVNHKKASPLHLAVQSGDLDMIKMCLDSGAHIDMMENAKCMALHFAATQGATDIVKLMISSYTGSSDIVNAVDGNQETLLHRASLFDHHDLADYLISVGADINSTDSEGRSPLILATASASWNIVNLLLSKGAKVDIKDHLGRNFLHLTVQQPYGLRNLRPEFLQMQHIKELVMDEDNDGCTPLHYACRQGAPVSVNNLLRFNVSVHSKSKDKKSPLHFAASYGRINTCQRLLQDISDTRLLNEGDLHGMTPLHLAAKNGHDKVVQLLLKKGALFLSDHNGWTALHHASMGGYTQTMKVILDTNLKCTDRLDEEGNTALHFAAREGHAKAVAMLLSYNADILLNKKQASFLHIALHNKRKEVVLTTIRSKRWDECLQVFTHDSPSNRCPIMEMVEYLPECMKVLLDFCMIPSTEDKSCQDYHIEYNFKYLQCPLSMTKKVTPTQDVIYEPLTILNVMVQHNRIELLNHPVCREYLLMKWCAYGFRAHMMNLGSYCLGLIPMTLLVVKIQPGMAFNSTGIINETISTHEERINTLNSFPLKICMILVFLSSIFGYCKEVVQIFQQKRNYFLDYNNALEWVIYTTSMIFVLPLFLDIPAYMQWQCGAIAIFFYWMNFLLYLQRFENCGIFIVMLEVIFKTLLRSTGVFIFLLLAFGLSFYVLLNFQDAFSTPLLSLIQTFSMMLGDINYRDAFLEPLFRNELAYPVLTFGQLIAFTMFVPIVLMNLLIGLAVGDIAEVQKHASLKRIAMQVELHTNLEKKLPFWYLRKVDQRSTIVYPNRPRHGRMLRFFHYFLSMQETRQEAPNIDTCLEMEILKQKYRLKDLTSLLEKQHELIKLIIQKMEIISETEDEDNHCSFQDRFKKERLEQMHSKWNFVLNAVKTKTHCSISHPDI
T2 sequence (Q6RI86 whole entry): as above
T3 sequence (O75762 whole entry): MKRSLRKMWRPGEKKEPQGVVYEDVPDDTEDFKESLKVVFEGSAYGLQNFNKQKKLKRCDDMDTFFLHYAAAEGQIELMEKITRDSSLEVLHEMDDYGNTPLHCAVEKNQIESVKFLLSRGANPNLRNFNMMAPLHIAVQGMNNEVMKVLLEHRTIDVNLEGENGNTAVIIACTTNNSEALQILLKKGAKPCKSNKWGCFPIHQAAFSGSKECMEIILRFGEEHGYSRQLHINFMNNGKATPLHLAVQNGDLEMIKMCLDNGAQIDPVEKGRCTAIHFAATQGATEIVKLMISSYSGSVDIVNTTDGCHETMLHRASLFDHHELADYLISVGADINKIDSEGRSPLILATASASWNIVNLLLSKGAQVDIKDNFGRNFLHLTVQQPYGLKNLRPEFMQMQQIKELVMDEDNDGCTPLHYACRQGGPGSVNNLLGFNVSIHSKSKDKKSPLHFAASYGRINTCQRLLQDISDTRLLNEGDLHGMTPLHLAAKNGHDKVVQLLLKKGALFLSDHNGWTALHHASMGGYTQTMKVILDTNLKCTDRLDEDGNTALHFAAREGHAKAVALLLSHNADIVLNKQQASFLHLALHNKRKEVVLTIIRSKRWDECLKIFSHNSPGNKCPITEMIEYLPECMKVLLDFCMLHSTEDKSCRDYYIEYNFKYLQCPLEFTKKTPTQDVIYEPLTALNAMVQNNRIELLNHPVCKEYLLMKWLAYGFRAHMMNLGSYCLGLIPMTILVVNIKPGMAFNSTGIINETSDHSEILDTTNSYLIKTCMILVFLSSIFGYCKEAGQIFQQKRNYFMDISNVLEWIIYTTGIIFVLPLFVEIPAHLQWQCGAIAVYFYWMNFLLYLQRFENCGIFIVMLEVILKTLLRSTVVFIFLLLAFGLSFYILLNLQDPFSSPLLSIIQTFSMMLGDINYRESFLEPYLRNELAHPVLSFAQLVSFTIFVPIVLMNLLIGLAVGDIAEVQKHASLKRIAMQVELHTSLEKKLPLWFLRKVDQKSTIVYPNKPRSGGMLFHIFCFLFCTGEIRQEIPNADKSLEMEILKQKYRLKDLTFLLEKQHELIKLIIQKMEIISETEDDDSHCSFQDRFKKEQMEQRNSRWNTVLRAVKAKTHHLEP

Structure (SMILES)	Efficacy [1]	Efficacy [2]	EC50 [3]	IC50 [4]	EC50 [5]	IC50 [6]	IC50 [7]	EC50 [8]	IC50 [9]
CCC/C=C1\OC(=O)c2ccccc21	< 10%	< 10%							
COc1ccc(/C=C2\OC(=O)c3ccccc32)cc1	65.1%	12.9%	1.8 µM	3.4 µM	1.3 µM	11.3 µM	2.2 µM		
CCC/C=C1\OC(=O)C2=C1CCC=C2 [LIGUSTILIDE]								44 µM	
O=C1O/C(=C\c2ccccc2)c2ccccc21	93.6%	< 10%		8.3 µM	3 µM	10.2 µM	2.9 µM		
Cc1ccc(/C=C2\OC(=O)c3ccccc32)cc1	126%	< 10%		7.2 µM	4.3 µM	25.1 µM	2.4 µM		
CC/C=C1\OC(=O)c2c(C)cc(C)cc21	43.7%	< 10%		7.7 µM	15.8 µM	12.1 µM	36.3 µM		
CCC/C=C1\OC(=O)c2ccccc21 [Z-butylidenephthalide]				141 µM		153 µM	44.5 µM		
Cc1cc(C)c2c(c1)/C(=C/c1ccccc1)OC2=O	117%	< 10%		1 µM	1.1 µM	1.9 µM	0.8 µM		
C=C1OC(=O)c2cc(F)ccc21	10.2%	< 10%		> 200 µM	32.2 µM	> 200 µM	> 100 µM		
C=C1OC(=O)c2c(C)cc(C)cc21	85.1%	< 10%		90.1 µM	17.2 µM	128 µM	34 µM		
C/C=C1\OC(=O)c2ccc(OC)cc21	24.6%	< 10%		161 µM	21.7 µM	> 200 µM	> 100 µM		
CCC/C=C1\OC(=O)c2ccccc21 (mixture of isomers) [Z-butylidenephthalide]									23 µM
O=C1O/C(=C\c2ccc(Cl)cc2)c2ccccc21	112%	< 10%		14.9 µM	2 µM	48.1 µM	1.5 µM		
